Data set [1] is described as follows: Thermodynamic solubility of the compound in pH 4 solution. The note with it: read-out: Therm_solubility. The format is physicochemical.
The target in the next data set is CYP3A4 (Homo sapiens, UniProt P08684). Nature of the data set: Inhibition of CYP3A4 (unknown origin) at 5 uM relative to control. The format is ADME.
In the next data set the target is CYP2D6 (Homo sapiens, UniProt P10635). Nature of the data set: Inhibition of CYP2D6 (unknown origin) at 5 uM relative to control. The format is ADME.
Sequence of CYP2D6 (P10635 whole entry): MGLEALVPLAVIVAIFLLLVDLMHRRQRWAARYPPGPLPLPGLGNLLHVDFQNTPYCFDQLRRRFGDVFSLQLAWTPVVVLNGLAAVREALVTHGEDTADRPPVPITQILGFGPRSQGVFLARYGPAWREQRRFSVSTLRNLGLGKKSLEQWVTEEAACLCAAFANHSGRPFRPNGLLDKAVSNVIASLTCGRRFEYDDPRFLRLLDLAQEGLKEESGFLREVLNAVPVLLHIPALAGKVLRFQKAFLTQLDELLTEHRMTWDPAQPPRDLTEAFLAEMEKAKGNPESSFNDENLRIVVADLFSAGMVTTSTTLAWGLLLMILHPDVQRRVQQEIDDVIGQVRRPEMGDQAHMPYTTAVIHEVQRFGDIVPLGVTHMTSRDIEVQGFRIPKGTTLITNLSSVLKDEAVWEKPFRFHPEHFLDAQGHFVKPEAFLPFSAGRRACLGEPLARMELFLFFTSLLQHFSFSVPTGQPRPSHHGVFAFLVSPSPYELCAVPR
The target in a further data set is Adenosine receptor A2a (Homo sapiens, UniProt P29274). The experiment in a line: Displacement of [3H]ZM241385 from human adenosine A2A receptor expressed in HEK293 cell membranes after 90 mins. In outline:
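Membranes from HEK-293 cells stably transfected with human receptor, pre-treated with adenosine deaminase. Radioligands: 1 nM [3H]DPCPX (A1), 1 nM [3H]ZM241385 (A2A), 1.6 nM [3H]MRS-1754 (A2B), 2 nM [3H]HEMADO (A3). Buffers: Tris pH 7.4 (A1, A2A, A3) or pH 6.5 (A2B), with ADA. Incubated 90 min at room temperature, then filtered. Nonspecific binding defined with 100 µM NECA. Ki from 8 concentrations run in triplicate.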
Background: In a radioligand displacement assay an active substance lowers the binding of a labelled ligand.

Data set [2] relates to Liver. Nature of the data set: Metabolic stability in rat liver microsomes assessed as metabolic rate measured after 30 mins in presence of NADPH. Type of data set: ADME, microsome. The note with it: 0.5 h.
A further data set deals with T1, CYP1A2 (Homo sapiens, UniProt P05177).
T1 sequence (P05177 whole entry): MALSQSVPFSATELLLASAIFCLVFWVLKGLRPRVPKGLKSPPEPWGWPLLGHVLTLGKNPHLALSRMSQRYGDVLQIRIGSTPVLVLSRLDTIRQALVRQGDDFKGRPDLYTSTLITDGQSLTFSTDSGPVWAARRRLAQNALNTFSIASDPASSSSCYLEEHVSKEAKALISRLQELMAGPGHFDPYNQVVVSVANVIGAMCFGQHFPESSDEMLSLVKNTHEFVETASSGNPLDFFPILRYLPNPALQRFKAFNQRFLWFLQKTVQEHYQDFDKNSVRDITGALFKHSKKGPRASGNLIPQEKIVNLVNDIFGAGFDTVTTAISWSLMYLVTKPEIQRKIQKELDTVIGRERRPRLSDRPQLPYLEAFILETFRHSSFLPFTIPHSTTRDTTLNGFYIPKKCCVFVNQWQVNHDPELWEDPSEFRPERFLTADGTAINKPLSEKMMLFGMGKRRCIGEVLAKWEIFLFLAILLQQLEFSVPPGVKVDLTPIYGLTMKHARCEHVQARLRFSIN
Nature of the data set: Inhibition of CYP1A2 (unknown origin) at 5 uM relative to control. Type of data set: ADME.

Data set [3] deals with Liver. Nature of the data set: Metabolic stability in human liver microsomes assessed as metabolic rate measured after 30 mins in presence of NADPH. Type of data set: ADME, microsome. The note with it: 0.5 h.
A short description of data set [4]: Metabolic stability in rat liver microsomes assessed as parent compound remaining measured after 30 mins in presence of NADPH. Type of data set: ADME, microsome. The following applies: read-out: Stability. For orientation: Liver microsomes are a subcellular fraction often used to study metabolism.
Data set [5] in a line: Protein binding in rat plasma at 5 uM. The format is ADME, cell-free. The following applies: read-out: PPB (converted).
Data set [6] is described as follows: Clearance in Wistar rat at 3 mg/kg, iv by LC-Ms/MS analysis. Type of data set: ADME, organism-based. The note with it: in vivo. In outline:
(§1)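 Male Wistar rats (230 ± 15 g), fasted overnight with water available. IV dose of 3 mg/kg given by tail vein as a solution (0.6 mg/mL, 5 mL/kg). PO dose of 5 mg/kg given by gavage as a suspension. Blood was collected into K2EDTA at 0.008 (IV only) to 24 h and plasma was spun off. Samples were precipitated with acetonitrile and run on LC/MS/MS. Parameters came from non-compartmental analysis of individual animals, mean of n = 4.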

A short description of data set [7]: Volume of distribution at steady state in Wistar rat at 3 mg/kg, iv by LC-Ms/MS analysis. The format is ADME, organism-based. The note with it: in vivo, read-out: Vdss. Summed up: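 Male Wistar rats (230 ± 15 g), fasted overnight with water available. IV dosing at 3 mg/kg by tail vein as solution (0.6 mg/mL, 5 mL/kg). PO dosing at 5 mg/kg by oral gavage. Serial blood sampling into K2EDTA from 0.008 (IV only) to 24 h. Plasma precipitated with acetonitrile containing internal standard and analysed by LC/MS/MS. Non-compartmental parameters calculated per animal; values are means of n = 4.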

Data set [8] is described as follows: AUC (0 to t) in Wistar rat at 3 mg/kg, iv by LC-Ms/MS analysis. The format is ADME, organism-based. The note with it: in vivo. In outline:
as §1

Data set [9] is described as follows: Elimination half life in Wistar rat at 3 mg/kg, iv by LC-Ms/MS analysis. The format is ADME, organism-based. The note with it: in vivo, read-out: beta t1/2 (converted). Summed up:
as §1

In data set [10] the target is T2, Adenosine receptor A1 (Homo sapiens, UniProt P30542).
T2 sequence (P30542 whole entry): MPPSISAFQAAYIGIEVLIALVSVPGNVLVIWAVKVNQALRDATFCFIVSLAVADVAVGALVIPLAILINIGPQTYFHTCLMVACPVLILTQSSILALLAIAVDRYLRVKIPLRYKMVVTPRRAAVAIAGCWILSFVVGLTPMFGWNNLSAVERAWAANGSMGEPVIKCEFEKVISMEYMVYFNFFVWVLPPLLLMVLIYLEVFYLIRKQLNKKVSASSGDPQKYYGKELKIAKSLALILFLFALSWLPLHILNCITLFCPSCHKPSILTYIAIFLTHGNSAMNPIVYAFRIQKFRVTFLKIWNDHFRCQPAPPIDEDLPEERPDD
Nature of the data set: Antagonist activity at human adenosine A1 receptor expressed in HEK293 cells assessed as reduction in CPA-mediated inhibition of forskolin-stimulated cAMP level preincubated for 15 mins followed by CPA treatment for 15 mins and subsequent addition of forskolin measured after 30 mins by HTRF assay. Type of data set: functional, cell-based. A general note: cAMP levels reflect the balance of adenylyl cyclase and phosphodiesterase activity.

A short description of data set [11]: Thermodynamic solubility of the compound in pH 7.4 solution. The note with it: read-out: Therm_solubility. The format is physicochemical.
The target of another data set is T3, Adenosine receptor A2b (Homo sapiens, UniProt P29275).
T3 sequence (P29275 whole entry): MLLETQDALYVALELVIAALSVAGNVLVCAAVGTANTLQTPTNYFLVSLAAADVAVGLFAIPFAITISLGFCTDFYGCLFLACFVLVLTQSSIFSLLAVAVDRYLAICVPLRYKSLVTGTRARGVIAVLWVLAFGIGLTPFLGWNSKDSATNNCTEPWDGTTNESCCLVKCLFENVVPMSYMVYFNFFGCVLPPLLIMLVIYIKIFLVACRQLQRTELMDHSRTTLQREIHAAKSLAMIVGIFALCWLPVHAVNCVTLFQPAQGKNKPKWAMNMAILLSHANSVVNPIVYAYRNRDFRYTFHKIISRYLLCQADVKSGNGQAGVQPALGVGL
Nature of the data set: Antagonist activity at human adenosine A2B receptor expressed in HEK293 cells assessed as reduction in NECA-induced increase in cAMP level preincubated for 15 mins followed by NECA addition measured after 15 mins by HTRF assay. Type of data set: functional, cell-based. In outline:
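Overnight HEK-A1 or HEK-A2B cultures were treated with 1 U/mL ADA for 90 min at 37°C. Compound was added for 15 min, then agonist for 15 min (1 nM CPA for A1; 70 nM NECA for A2B) at room temperature in incomplete DMEM with ADA. Rolipram (20 µM) was included for A1 only. cAMP was read by HTRF.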

A short description of data set [12]: Thermodynamic solubility of the compound in pH 2 solution. The format is physicochemical. The note with it: read-out: Therm_solubility.
The target of data set [13] is T2, Adenosine receptor A1. The experiment in a line: Displacement of [3H]DPCPX from human adenosine A1 receptor expressed in HEK293 cell membranes after 90 mins.

Values after ≈ are worked out from the molar mass of the structure shown.

Sequence of Adenosine receptor A2a (P29274 whole entry): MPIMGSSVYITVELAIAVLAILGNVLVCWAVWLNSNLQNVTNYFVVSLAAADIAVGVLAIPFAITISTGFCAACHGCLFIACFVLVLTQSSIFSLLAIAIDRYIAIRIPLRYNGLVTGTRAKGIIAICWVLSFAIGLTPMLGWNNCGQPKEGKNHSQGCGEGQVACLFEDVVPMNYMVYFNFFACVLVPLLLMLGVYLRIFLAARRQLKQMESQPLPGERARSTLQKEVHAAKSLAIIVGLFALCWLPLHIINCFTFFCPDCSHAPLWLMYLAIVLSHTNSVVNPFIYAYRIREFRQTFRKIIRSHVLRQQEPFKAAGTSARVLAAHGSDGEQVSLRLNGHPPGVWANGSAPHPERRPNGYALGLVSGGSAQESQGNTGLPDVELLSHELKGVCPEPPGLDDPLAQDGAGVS
Sequence of CYP3A4 (P08684 whole entry): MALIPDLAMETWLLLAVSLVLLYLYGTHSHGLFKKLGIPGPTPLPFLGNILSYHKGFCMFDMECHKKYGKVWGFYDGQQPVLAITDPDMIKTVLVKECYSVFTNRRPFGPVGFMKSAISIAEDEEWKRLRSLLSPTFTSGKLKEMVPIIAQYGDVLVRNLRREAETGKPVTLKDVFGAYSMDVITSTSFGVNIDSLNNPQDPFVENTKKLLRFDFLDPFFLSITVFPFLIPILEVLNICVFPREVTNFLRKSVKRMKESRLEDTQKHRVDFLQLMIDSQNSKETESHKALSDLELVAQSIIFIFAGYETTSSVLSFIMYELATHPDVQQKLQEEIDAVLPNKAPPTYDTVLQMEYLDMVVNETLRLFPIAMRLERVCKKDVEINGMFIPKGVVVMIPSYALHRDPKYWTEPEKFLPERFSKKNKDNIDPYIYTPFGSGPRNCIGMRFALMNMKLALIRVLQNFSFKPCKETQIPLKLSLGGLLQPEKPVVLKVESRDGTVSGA

For the molecule `CCCn1c(-c2cccc(OC)c2)nc2nc(C3CCCC3)[nH]c2c1=O`, the solubility thermodynamic in data set [1] was 63 µM (≈ 22.2 µg/mL); in data set [11], 54 µM (≈ 19 µg/mL); in data set [12], 614 µM (≈ 216 µg/mL). Also, the inhibition – broadly, how much of the control response was suppressed – at 5 µM against CYP3A4 amounted to 5%; against CYP2D6 it was 1%; against CYP1A2, 0%. The Ki – broadly, the equilibrium dissociation constant of an inhibitor or competing ligand from its target – at Adenosine receptor A2a is no less than 10000 nM; at Adenosine receptor A1 [10], 15 nM; on Adenosine receptor A2b, 650 to 690 nM; on Adenosine receptor A1 [13], 16 nM. Moreover, the Drug metabolism in the data set with Liver [2] is 0.05 nmol/min/mg; in the data set on Liver [3] it was 0.03 nmol/min/mg. Moreover, in [4], the remaining at 0.5 h is 82%. In data set [5], the fraction unbound at 5 µM was 0.05. Besides, the clearance (in general, a measure of how efficiently the substance is removed, as volume per time) in data set [6] came out at 39.2 mL/min/kg. Further, in [7], the Vd stood at 1.2 L/kg. The AUC(0-t) (as a rule, exposure summed from dosing to a finite time, without extrapolation to infinity) in data set [8] is 3.53 µM·h. The half-life in data set [9] is 29.4 min.
In the case of `CCCn1c(Oc2cccnc2C)nc2nc(C3CCCC3)[nH]c2c1=O`, the solubility thermodynamic in data set [1] is 43 µM (≈ 15.2 µg/mL); in data set [11] it was 38 µM (≈ 13.4 µg/mL); in data set [12], 2150 µM (≈ 761 µg/mL). Further, the inhibition at 5 µM against CYP3A4, on CYP2D6 and on CYP1A2 was 0% in each case. Also, the inhibition constant (Ki) came out at 2000 nM on Adenosine receptor A2a, 0.28 nM at Adenosine receptor A1 [10], 560 nM on Adenosine receptor A2b and 6.6 nM at Adenosine receptor A1 [13]. The figures for the Drug metabolism in the data set on Liver [2] and in the data set on Liver [3] were 0.07 nmol/min/mg and 0.06 nmol/min/mg, respectively. Also, in [4], the remaining at 0.5 h turned out to be 78%. Besides, the fraction unbound at 5 µM in [5] was 0.23. Further, the clearance in data set [6] was determined as 55 mL/min/kg. Moreover, the Vd in data set [7] is 2 L/kg. Moreover, the exposure AUC(0-t) in data set [8] came out at 2.7 µM·h. Further, the half-life in data set [9] is 30 min.
As to `CCCn1c(Oc2ccc(F)c(F)c2)nc2nc(C3CCCC3)[nH]c2c1=O`, the solubility thermodynamic in data set [1] was determined as 23 µM (≈ 8.61 µg/mL); in data set [11], 17 µM (≈ 6.36 µg/mL); in data set [12] it was 77 µM (≈ 28.8 µg/mL). In addition, the values for the inhibition at 5 µM against CYP3A4, against CYP2D6 and on CYP1A2 were 34%, 10% and 7%, respectively. Besides, the inhibition constant (Ki) on Adenosine receptor A2a was greater than 10000 nM; on Adenosine receptor A1 [10], 13 nM; at Adenosine receptor A2b it was greater than 10000 nM; on Adenosine receptor A1 [13] it was 23 nM. In addition, the Drug metabolism is on record as 0.08 nmol/min/mg in the data set with Liver [2] and 0.05 nmol/min/mg in the data set with Liver [3]. In addition, the remaining at 0.5 h in data set [4] worked out at 75%. Further, the fraction unbound at 5 µM in data set [5] was 0.01. The molecule further displayed a clearance in [6] of 13.6 mL/min/kg. For the same molecule, the Vd in data set [7] worked out at 1.73 L/kg. In data set [8], this molecule gave an area under the curve AUC(0-t) of 10.2 µM·h. Besides, the half-life in [9] was 124 min.

The record behind these values is ChEMBL document CHEMBL3992564, “Design and synthesis of novel, potent and selective hypoxanthine analogs as adenosine A1 receptor antagonists and their biological evaluation” (Bioorg Med Chem, 2017).
